Reference: ChEMBL document CHEMBL3352045, “Ionic liquid catalyzed synthesis of 2-(indole-3-yl)-thiochroman-4-ones and their novel antifungal activities” (2015)
Values after ≈ are worked out from the molar mass of the structure shown.

Tests used:
Type in all cases: functional
Candida albicans = experiment: Antifungal activity against Candida albicans after 2 to 7 days by serial plate dilution method
Procedure, shortened: (§1)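 Compounds dissolved as DMSO stocks and serially diluted in RPMI 1640 buffered with MOPS, giving final concentrations of 128–0.25. Individual fungal inoculum added to each well. Incubated in triplicate at 37 °C for 2–7 days. MIC read as the lowest concentration with no visible growth. Amphotericin B and fluconazole served as positive controls.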

Cryptococcus neoformans = experiment: Antifungal activity against Cryptococcus neoformans after 2 to 7 days by serial plate dilution method; procedure, shortened: as §1
Mucor racemosus = experiment: Antifungal activity against Mucor racemosus after 2 to 7 days by serial plate dilution method
Nannizzia gypsea = experiment: Antifungal activity against Microsporum gypseum after 2 to 7 days by serial plate dilution method; procedure, shortened: as §1
Epidermophyton floccosum = experiment: Antifungal activity against Epidermophyton floccosum after 2 to 7 days by serial plate dilution method; procedure, shortened: as §1

Compound | MIC (Candida albicans) [mg/L] | MIC (Cryptococcus neoformans) [mg/L] | MIC (Mucor racemosus) [mg/L] | MIC (Nannizzia gypsea) [mg/L] | MIC (Epidermophyton floccosum) [mg/L]
Cn1cc(C2CC(=O)c3cc(Cl)ccc3S2)c2ccccc21 (stereo not given) | 64 (≈ 195 µM) | 128 (≈ 390 µM) | 32 (≈ 97.6 µM) | 128 (≈ 390 µM) | 128 (≈ 390 µM)
Cn1cc(C2CC(=O)c3cccc(Cl)c3S2)c2ccccc21 (stereo not given) | 32 (≈ 97.6 µM) | 64 (≈ 195 µM) | 32 (≈ 97.6 µM) | 32 (≈ 97.6 µM) | 32 (≈ 97.6 µM)
OC(Cn1cncn1)(Cn1cncn1)c1ccc(F)cc1F [FLUCONAZOLE] | 32 (≈ 104 µM) | 8 (≈ 26.1 µM) | 32 (≈ 104 µM) | 64 (≈ 209 µM) | 32 (≈ 104 µM)
Cc1cc2c(cc1F)SC(c1c[nH]c3ccccc13)CC2=O (stereo not given) | > 128 | 64 (≈ 206 µM) | 128 (≈ 411 µM) | 64 (≈ 206 µM) | 64 (≈ 206 µM)
O=C1CC(c2c[nH]c3ccc(Cl)cc23)Sc2c(F)cccc21 (stereo not given) | 32 (≈ 96.4 µM) | 4 (≈ 12.1 µM) | 8 (≈ 24.1 µM) | 8 (≈ 24.1 µM) | 4 (≈ 12.1 µM)
Cc1cc(C)c2c(c1)C(=O)CC(c1c[nH]c3ccccc13)S2 (stereo not given) | 64 (≈ 208 µM) | 32 (≈ 104 µM) | 128 (≈ 416 µM) | 64 (≈ 208 µM) | 128 (≈ 416 µM)
O=C1CC(c2c[nH]c3ccc(O)cc23)Sc2c(F)cccc21 (stereo not given) | 16 (≈ 51.1 µM) | 8 (≈ 25.5 µM) | 16 (≈ 51.1 µM) | 16 (≈ 51.1 µM) | 4 (≈ 12.8 µM)
O=C1CC(c2c[nH]c3ccccc23)Sc2ccc(Cl)cc21 (stereo not given) | 64 (≈ 204 µM) | 32 (≈ 102 µM) | 64 (≈ 204 µM) | 64 (≈ 204 µM) | 32 (≈ 102 µM)
C[C@@H]1[C@H](O)[C@@H](C)/C=C/C=C/C=C/C=C/C=C/C=C/C=C/[C@H](O[C@@H]2O[C@H](C)[C@@H](O)[C@H](N)[C@@H]2O)C[C@@H]2O[C@](O)(C[C@@H](O)C[C@@H](O)[C@H](O)CC[C@@H](O)C[C@@H](O)CC(=O)O[C@H]1C)C[C@H](O)[C@H]2C(=O)O [AMPHOTERICIN B] | 2 (≈ 2.16 µM) | 4 (≈ 4.33 µM) | 4 (≈ 4.33 µM) | 2 (≈ 2.16 µM) | 2 (≈ 2.16 µM)
O=C1CC(c2c[nH]c3ccccc23)Sc2ccc(F)cc21 (stereo not given) | 128 (≈ 430 µM) | 64 (≈ 215 µM) | 32 (≈ 108 µM) | 32 (≈ 108 µM) | 32 (≈ 108 µM)
Cc1cccc2c1SC(c1c[nH]c3ccccc13)CC2=O (stereo not given) | 64 (≈ 218 µM) | 64 (≈ 218 µM) | 64 (≈ 218 µM) | 64 (≈ 218 µM) | 128 (≈ 436 µM)
O=C1CC(c2c[nH]c3ccc(Cl)cc23)Sc2ccc(Cl)cc21 (stereo not given) | 64 (≈ 184 µM) | 4 (≈ 11.5 µM) | 8 (≈ 23 µM) | 16 (≈ 45.9 µM) | 8 (≈ 23 µM)
O=C1CC(c2c[nH]c3ccccc23)Sc2c(F)cccc21 (stereo not given) | 32 (≈ 108 µM) | 16 (≈ 53.8 µM) | 32 (≈ 108 µM) | 8 (≈ 26.9 µM) | 8 (≈ 26.9 µM)
Cc1cc(C)c2c(c1)C(=O)CC(c1c[nH]c3ccc(Cl)cc13)S2 (stereo not given) | 32 (≈ 93.6 µM) | 16 (≈ 46.8 µM) | 32 (≈ 93.6 µM) | 16 (≈ 46.8 µM) | 16 (≈ 46.8 µM)
Cc1cc(C)c2c(c1)C(=O)CC(c1c[nH]c3ccc(O)cc13)S2 (stereo not given) | 64 (≈ 198 µM) | 16 (≈ 49.5 µM) | 32 (≈ 98.9 µM) | 16 (≈ 49.5 µM) | 16 (≈ 49.5 µM)
Cc1ccc2c(c1)C(=O)CC(c1c[nH]c3ccccc13)S2 (stereo not given) | 128 (≈ 436 µM) | 32 (≈ 109 µM) | 128 (≈ 436 µM) | > 128 | > 128
Cc1cccc2c1SC(c1cn(C)c3ccccc13)CC2=O (stereo not given) | 128 (≈ 416 µM) | 32 (≈ 104 µM) | 64 (≈ 208 µM) | 32 (≈ 104 µM) | 64 (≈ 208 µM)
